# Reference: ChEMBL document CHEMBL3414433, “Discovery and profiling of a selective and efficacious Syk inhibitor” (J Med Chem, 2015)
# Activity calls are given as the source filed them. The calls are words filed in the database; no cut-off is given here.
# Key:
# [1] = molecular target: T1, Tyrosine-protein kinase SYK (Homo sapiens, UniProt P43405)
# [2] = Cytotoxicity against C57BL/6 mouse bone marrow cells assessed as growth inhibition preincubated for 4 days followed by [3H]-thymidine addition measured after 5 hrs by betaplate counting analysis; assay type: cell-based, Bone marrow cell; conditions: Mus musculus, C57BL/6, Bone marrow cell
# [3] = molecular target: T1, Tyrosine-protein kinase SYK; assay: Inhibition of Syk in anti-igM stimulated human Ramos B cells assessed as phospho-BLNK level preincubated for 30 mins followed by anti-IgM stimulation measured after 15 mins by flow cytometric analysis; assay type: cell-based
# [4] = Volume of distribution at steady state in Sprague-Dawley rat at 1 mg/kg, iv and 3 mg/kg, po administered as cassette dosing; assay type: ADME, organism-based; conditions: in vivo, read-out: Vdss
# Outline: (§1)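 Rats were dosed i.v. at 1 mg/kg in NMP/PEG200 (3:7) and p.o. at 3 mg/kg in CMC/water/Tween (0.5:99:0.5). PK parameters were derived from blood concentration–time curves for both routes.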
# [5] = Oral bioavailability in Sprague-Dawley rat at 3 mg/kg administered as cassette dosing; assay type: ADME, organism-based; conditions: in vivo
# Outline: as §1
# [6] = Mean residence time in Beagle dog at 0.1 mg/kg, iv and 0.3 mg/kg, po; assay type: ADME, organism-based, Canis lupus familiaris; conditions: in vivo
# Outline: (§2)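 Beagle dogs dosed one-in-one. The i.v. dose was 0.1 mg/kg in NMP/PEG200 (3:7), and the p.o. dose was 0.3 mg/kg in MC/water (0.5:99.5). Blood levels were followed after each route.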
# Canis familiaris [7] = assay: Dose normalized AUC in Beagle dog at 0.1 mg/kg, iv; assay type: ADME, organism-based, Canis lupus familiaris; design: dose 0.1 mg/kg, route intravenous; conditions: in vivo
# Outline: (§3)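 One-in-one dosing in Beagle dogs: i.v. 0.1 mg/kg in NMP/PEG200 (3:7); p.o. 0.3 mg/kg in MC/water (0.5:99.5). Exposure values dose normalized.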
# [8] = Oral bioavailability in Beagle dog at 0.3 mg/kg; assay type: ADME, organism-based, Canis lupus familiaris; conditions: in vivo
# Outline: as §2
# Canis familiaris [9] = assay: Dose normalized Cmax in Beagle dog at 0.1 mg/kg, iv and 0.3 mg/kg, po; assay type: ADME, organism-based, Canis lupus familiaris; conditions: in vivo
# Outline: as §3
# [10] = molecular target: Serine/threonine-protein kinase PAK 4 (Homo sapiens, UniProt O96013); assay: Competitive binding affinity to human PAK4
# Sequence of Serine/threonine-protein kinase PAK 4 (O96013 whole entry): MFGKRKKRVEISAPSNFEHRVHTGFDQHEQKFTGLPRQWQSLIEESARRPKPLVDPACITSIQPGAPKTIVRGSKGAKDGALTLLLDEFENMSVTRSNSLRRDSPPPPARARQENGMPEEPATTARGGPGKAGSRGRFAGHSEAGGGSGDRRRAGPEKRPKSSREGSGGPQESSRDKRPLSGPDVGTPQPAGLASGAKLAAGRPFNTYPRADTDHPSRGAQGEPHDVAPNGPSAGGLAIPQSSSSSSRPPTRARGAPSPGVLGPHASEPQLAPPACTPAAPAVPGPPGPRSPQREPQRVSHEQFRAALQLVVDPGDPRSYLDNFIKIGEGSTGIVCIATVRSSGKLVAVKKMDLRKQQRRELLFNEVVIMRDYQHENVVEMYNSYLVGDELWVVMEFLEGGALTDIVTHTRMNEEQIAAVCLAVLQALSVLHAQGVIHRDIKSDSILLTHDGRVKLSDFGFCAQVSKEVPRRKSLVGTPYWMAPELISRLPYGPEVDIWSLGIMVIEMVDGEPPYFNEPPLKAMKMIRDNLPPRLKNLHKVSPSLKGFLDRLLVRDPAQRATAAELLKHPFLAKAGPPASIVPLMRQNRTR
# [11] = molecular target: Serine/threonine-protein kinase PAK 6 (Homo sapiens, UniProt Q9NQU5); assay: Competitive binding affinity to human PAK6
# Sequence of Serine/threonine-protein kinase PAK 6 (Q9NQU5 whole entry): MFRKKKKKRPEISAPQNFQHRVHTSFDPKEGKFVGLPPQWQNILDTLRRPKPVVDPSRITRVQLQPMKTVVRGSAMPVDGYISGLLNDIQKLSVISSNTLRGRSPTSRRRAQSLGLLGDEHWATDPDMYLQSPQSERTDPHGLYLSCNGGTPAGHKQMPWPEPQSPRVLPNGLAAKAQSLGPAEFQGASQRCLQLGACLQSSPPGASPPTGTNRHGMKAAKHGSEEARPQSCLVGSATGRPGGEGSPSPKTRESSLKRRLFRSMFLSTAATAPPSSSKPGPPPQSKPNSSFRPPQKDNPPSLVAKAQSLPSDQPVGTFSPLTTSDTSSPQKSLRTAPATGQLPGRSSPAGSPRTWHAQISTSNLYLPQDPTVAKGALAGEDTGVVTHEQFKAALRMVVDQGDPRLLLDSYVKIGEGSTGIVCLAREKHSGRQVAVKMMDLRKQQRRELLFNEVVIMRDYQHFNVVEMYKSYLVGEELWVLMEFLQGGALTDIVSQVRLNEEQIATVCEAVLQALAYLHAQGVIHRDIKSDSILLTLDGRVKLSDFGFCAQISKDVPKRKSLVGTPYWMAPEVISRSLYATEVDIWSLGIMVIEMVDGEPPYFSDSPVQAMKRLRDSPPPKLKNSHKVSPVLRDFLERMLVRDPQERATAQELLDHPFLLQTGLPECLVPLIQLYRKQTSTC
# [12] = Volume of distribution at steady state in Beagle dog at 0.1 mg/kg, iv and 0.3 mg/kg, po; assay type: ADME, organism-based, Canis lupus familiaris; conditions: in vivo, read-out: Vdss
# Outline: as §2
# Rattus norvegicus [13] = assay: In vivo inhibition of Syk in Lewis rat assessed as reduction in FcgR-induced SLP76 phosphorylation in peripheral blood monocytes at 22 mg/kg, po measured after 4 hrs relative to vehicle-treated control; assay type: functional
# Outline: (§4)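 Single oral dose of 22 mg/kg to Lewis rats; blood sampled at 2, 4 and 24 h after dosing for compound level and ex vivo FcγR-induced phospho-SLP76 in peripheral blood monocytes.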
# Rattus norvegicus [14] = assay: In vivo inhibition of Syk in Lewis rat assessed as reduction in FcgR-induced SLP76 phosphorylation in peripheral blood monocytes at 22 mg/kg, po measured after 24 hrs relative to vehicle-treated control; assay type: functional
# Outline: as §4
# [15] = Drug uptake in Lewis rat blood at 22 mg/kg, po measured after 4 hrs; assay type: ADME, organism-based; design: dose 22 mg/kg, route oral; conditions: read-out: Drug uptake
# Outline: as §4
# Rattus norvegicus [16] = assay: Antiarthritic activity in Lewis rat collagen-induced arthritis model assessed as reduction of inflammatory cell infiltration in hind paw at 3 to 30 mg/kg, po qd administered on day 15 post immunization measured after day 28 by Giemsa/safranin O staining-based assay; assay type: functional, organism-based
# Outline: (§5)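 Female Lewis rats (140−160 g), arthritis induced by porcine collagen immunization (day 0) and boost (day 7); rats with swollen joints randomized, dosed orally once daily from day 15 to day 28. Hind paws taken on day 28, fixed in 10% buffered formalin for 48 h, decalcified over 16 days, paraffin-embedded; 3 μm sections stained with Giemsa and safranin O and scored.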
# Rattus norvegicus [17] = assay: Antiarthritic activity in Lewis rat collagen-induced arthritis model assessed as reduction of proteoglycan loss in hind paw at 3 to 30 mg/kg, po qd administered on day 15 post immunization measured after day 28 by Giemsa/safranin O staining-based assay; assay type: functional, organism-based
# Outline: as §5
# [18] = Drug uptake in blood of Lewis rat collagen-induced arthritis model at 3 mg/kg, po qd administered on day 15 post immunization measured at 4 hrs on day 18; assay type: ADME, organism-based; design: dose 3 mg/kg, route oral; conditions: read-out: Drug uptake
# Outline: (§6)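 Collagen-arthritic Lewis rats given 3, 10 or 30 mg/kg p.o. once daily from day 15; blood levels measured on day 18 (third day of treatment) at 4, 8 and 24 h after dosing.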
# [19] = Drug uptake in blood of Lewis rat collagen-induced arthritis model at 10 mg/kg, po qd administered on day 15 post immunization measured at 4 hrs on day 18; assay type: ADME, organism-based; design: dose 10 mg/kg, route oral; conditions: read-out: Drug uptake
# Outline: as §6
# [20] = Drug uptake in blood of Lewis rat collagen-induced arthritis model at 3 mg/kg, po qd administered on day 15 post immunization measured at 8 hrs on day 18; assay type: ADME, organism-based; design: dose 3 mg/kg, route oral; conditions: read-out: Drug uptake
# Outline: as §6
# [21] = Drug uptake in blood of Lewis rat collagen-induced arthritis model at 10 mg/kg, po qd administered on day 15 post immunization measured at 8 hrs on day 18; assay type: ADME, organism-based; design: dose 10 mg/kg, route oral; conditions: read-out: Drug uptake
# Outline: as §6
# [22] = Drug uptake in blood of Lewis rat collagen-induced arthritis model at 30 mg/kg, po qd administered on day 15 post immunization measured at 24 hrs on day 18; assay type: ADME, organism-based; design: dose 30 mg/kg, route oral; conditions: read-out: Drug uptake
# Outline: as §6
# Rattus norvegicus [23] = assay: In vivo inhibition of Syk in Lewis rat assessed as reduction in FcgR-induced SLP76 phosphorylation in peripheral blood monocytes at 3 to 30 mg/kg, po measured after 2 to 24 hrs; assay type: functional, organism-based; design: route oral
# Rattus norvegicus [24] = species on record: Rattus norvegicus; assay: Hepatotoxicity in rat assessed as bile plugs measured for 4 weeks by GLP study; assay type: toxicity, organism-based; conditions: in vivo, 672 h
# Canis familiaris [25] = species on record: Canis familiaris; assay: Hepatotoxicity in dog assessed as single necrosis of hepatocytes measured for 4 weeks by GLP study; assay type: toxicity, organism-based, Canis lupus familiaris, Hepatocyte; conditions: 672 h
# Canis familiaris [26] = species on record: Canis familiaris; assay: Toxicity in dog assessed as prolongation of QT interval by telemetry study; assay type: organism-based, Canis lupus familiaris; conditions: in vivo
# [27] = Drug metabolism in liver microsomes (unknown origin); assay type: ADME
# Rattus norvegicus [28] = species on record: Rattus norvegicus; assay: Drug metabolism in rat; assay type: ADME, organism-based; conditions: in vivo
smiles,measurement,setting,value
NC(=O)c1nnc(N[C@@H]2CCCC[C@@H]2N)nc1Nc1cccc2cc[nH]c12,IC50,[1],35 nM
same,IC50,[2],9020 nM
same,IC50,[3],99 nM
same,Vd,[4],16.4 L/kg
same,bioavailability,[5],60%
same,MRT,[6],8.4 h
same,AUC/dose,Canis familiaris [7],3414 nM·h
same,bioavailability,[8],54%
same,Cmax/dose,Canis familiaris [9],139 nM
same,Kd,[10],17 nM
same,Kd,[11],110 nM
same,Vd,[12],6.8 L/kg
same,inhibition in vivo at 22 mg/kg,Rattus norvegicus [13],85%
same,inhibition in vivo at 22 mg/kg,Rattus norvegicus [14],45%
same,concentration at 4 h,[15],1100 nM
same,Activity,Rattus norvegicus [16],Active
same,Activity,Rattus norvegicus [17],Active
same,concentration at 4 h,[18],126 nM
same,concentration at 4 h,[19],866 nM
same,concentration at 8 h,[20],65 nM
same,concentration at 8 h,[21],349 nM
same,concentration at 24 h,[22],461 nM
same,IC50,Rattus norvegicus [23],189 nM
same,Activity,Rattus norvegicus [24],Toxic
same,Activity,Canis familiaris [25],Toxic
same,Activity,Canis familiaris [26],Non-toxic
same,Drug metabolism,[27],metabolite_notdetected
same,Drug metabolism,Rattus norvegicus [28],metabolite_notdetected
